# Screening results deposited in PubChem by several laboratories.
# ADAM10 inh: inhibits human ADAM10; inhibition, % at 7 µM; 370,000 tested, 0.62% active; recombinant ADAM10, EDANS/DABCYL FRET peptide cleavage, 3 h;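 active means inhibition above a per-campaign cutoff equal to the mean of compounds falling between control-based bounds plus 3 SD, cut at about 20% in these data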
# Target sequence (O14672 214-748 limits assumed): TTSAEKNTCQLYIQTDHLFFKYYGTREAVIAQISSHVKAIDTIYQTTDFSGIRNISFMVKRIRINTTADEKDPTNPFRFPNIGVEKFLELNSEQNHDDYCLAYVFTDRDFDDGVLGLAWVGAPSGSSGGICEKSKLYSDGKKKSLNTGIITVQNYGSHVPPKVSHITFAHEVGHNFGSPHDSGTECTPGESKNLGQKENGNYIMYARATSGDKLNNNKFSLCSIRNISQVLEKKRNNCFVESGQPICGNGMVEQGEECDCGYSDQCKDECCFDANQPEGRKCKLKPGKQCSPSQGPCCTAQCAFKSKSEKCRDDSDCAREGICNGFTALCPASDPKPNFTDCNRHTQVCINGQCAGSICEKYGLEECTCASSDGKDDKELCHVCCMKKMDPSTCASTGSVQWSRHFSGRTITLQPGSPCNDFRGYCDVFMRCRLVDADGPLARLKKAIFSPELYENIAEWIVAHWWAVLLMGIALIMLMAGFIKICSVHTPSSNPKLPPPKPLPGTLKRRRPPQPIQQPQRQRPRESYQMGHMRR
# ADAM17 inh: inhibitors of human ADAM17 | recombinant ADAM17, EDANS/DABCYL FRET peptide cleavage | inhibition, % at 6.95 µM | 370,000 tested, 0.83% active;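 active means inhibition above the mean of compounds lying between control limits plus 3 SD, set per campaign, cut at about 8.5% in these data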
# FAS-TE inh: FAS thioesterase (human) inhibition; P49327; recombinant FAS-TE, OMFH fluorogenic substrate, fluorescence endpoint; inhibition, % at 15 µM; 360,000 tested, 0.67% active;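 active means compounds whose normalised, plate-corrected inhibition of enzyme fluorescence in the single-dose primary screen is 50% or more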
# SENP1 inh: SENP1 (human) catalytic domain inhibition | Q9P0U3 | recombinant SENP1 catalytic domain, CyPet-SUMO1-YPet FRET cleavage | AID 624204 | inhibition, % at 10 µM | 360,000 tested, 0.21% active;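 active means inhibition at least 30% at 10 µM, raw YFP signal under a set limit, fluorescence ratio 0.5 to 1.5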
#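 Assay system – human recombinant His6-tagged SENP1 catalytic domain enzyme · Input – SENP1 enzyme, 20 pM final · Buffer or medium – Tris pH 8 buffer plus EDTA, NaCl, BME, BSA, NP40, catalase · Schedule – 50 min reaction at room temperature · Technique – FRET read of cyan and yellow fluorescence · Control set – no-enzyme wells low, DMSO-plus-enzyme wells high control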
# FAS-TE inh conf: FAS thioesterase (human) inhibition, confirmation; inhibition, % at 15 µM; shares compounds with FAS-TE inh; recombinant FAS-TE, OMFH fluorogenic substrate, fluorescence; 2,300 tested, 45% active; AID 624325;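 active means compounds inhibiting the enzyme by at least 50% at 15 µM in any one of the replicates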
# Numbers stand for hits; - = inactive; . = no result given. Hits are enriched below; roughly 1.9% of the tested compounds scored in any of these assays.
SMILES,ADAM10 inh,ADAM17 inh,FAS-TE inh,SENP1 inh,FAS-TE inh conf
O=C(COC(=O)c1c[nH]c(=O)[nH]c1=O)Nc1cccc([N+](=O)[O-])c1,-,-,-,-,.
COc1ccc(-c2nnc3n2N=C(c2cccc([N+](=O)[O-])c2)CS3)cc1,-,-,.,.,.
C=CC[C@H](CC(=O)N(CCO)Cc1ccccc1)C(=O)N[C@H](C)COC(=O)[C@@H](CC=C)Cc1ccc(F)cc1,-,-,-,-,.
O=C(NCCc1c[nH]c2ccccc12)c1ccc2c(c1)OCO2,-,-,-,-,.
CC(C)NC(=O)N(C)C[C@H]1Oc2c(NC(=O)Nc3ccc(C(F)(F)F)cc3)cccc2C(=O)N([C@H](C)CO)C[C@@H]1C,-,-,82,-,86
O=C(Nc1c(-c2ccc(F)cc2)nc2ncccn12)C1CC1,-,-,.,.,.
Cc1ccc(NS(=O)(=O)c2ccc(NC(=O)c3ccccc3C(=O)O)cc2)c(C)c1,-,-,-,-,.
CC(C)(C)NC(=O)C(c1c[nH]c2ccccc12)N(C(=O)Cn1nnc(-c2ccc(Cl)cc2)n1)c1ccccc1F (configuration not stated),-,-,-,-,.
CCOC1=C2[C@H](c3ccc(CC)cc3)N(S(=O)(=O)c3ccc(C)cc3)C[C@H]2C(C#N)(C#N)C(C#N)(C#N)C1,-,-,80,-,-
O=S(=O)(c1ccc(-c2csc(-c3cccnc3)n2)cc1)N1CCCC1,-,-,81,-,86
O=C(/C=C/c1cccc([N+](=O)[O-])c1)NCCSc1ccccc1,-,-,69,-,80
C=CCN1[C@H](C)COc2cccc(N3CCCC3)c2S1(=O)=O,-,-,.,.,.
O=C(NC1CC1)c1cccc2c1C(=O)c1ccc(N3CCC(Cc4ccccc4)CC3)cc1S2(=O)=O,-,-,-,-,.
O=C(Nc1nc2ccccc2s1)c1ccc(N2CCCCC2)c([N+](=O)[O-])c1,-,-,54,-,-
COc1ccccc1NC(=O)c1ccccc1S(=O)(=O)c1ccc([N+](=O)[O-])cc1,-,-,54,-,63
O=C(Nc1cc(S(=O)(=O)N2CCOCC2)ccc1N1CCCCC1)c1ccccc1,-,-,-,-,.
CC(C)C[C@@H]1COc2cc(Br)ccc2S(=O)(=O)N1Cc1cn(CCC2OCCCO2)nn1,-,-,.,.,.
Cc1cc(C)c2c(c1)-c1c(ssc1=S)C(C)(C)N2C(=O)CN1C(=O)c2ccccc2C1=O,-,-,63,-,-
Cc1cc(C(=O)OCC(=O)Nc2cccc([N+](=O)[O-])c2)c(C)o1,-,-,66,-,62
C=CCOc1ccc(/C=C2\SC(N)=NC2=O)cc1OC,-,-,-,-,.
COc1cc(-c2cc(C(=O)Nc3c(Cl)cc(Cl)cc3Cl)c3ccccc3n2)cc(OC)c1OC,-,-,55.6,-,-
CC(C)[C@H](NS(=O)(=O)c1ccc(F)cc1F)C(=O)N1CCC[C@H]1C(=O)NCCc1ccccc1Cl,-,-,.,.,.
O=C(O)COc1ccccc1C(Nc1ccccn1)c1cc(Cl)c2cccnc2c1O (configuration not stated),-,-,54,-,51
COC(=O)[C@@]1(C(C)C)N=C(c2cc(OC)c(OC)c(OC)c2)[C@]2(O1)C(=O)N(Cc1ccc(OC)cc1)c1ccc(Br)cc12,-,-,53.1,-,-
CN(CC(=O)Nc1ccc(F)cc1)C(=O)COC(=O)c1cc([N+](=O)[O-])ccc1N1CCOCC1,.,.,62,-,58
COc1ccc(/C=C(\NC(=O)c2ccc([N+](=O)[O-])cc2)C(=O)NCCCN2CCOCC2)cc1,-,-,76,-,79
Cc1ccc([N+](=O)[O-])cc1S(=O)(=O)Nc1ccc(-c2ccc(N3CCCC3)nn2)cc1,-,-,53.8,-,50.5
CCn1cc([N+](=O)[O-])c(C(=O)N2N=C(c3ccccc3)CC2c2ccc([N+](=O)[O-])cc2)n1 (configuration not stated),-,-,63,-,47
CCOC1=C2[C@H]([C@H]3C(=O)N(c4ccccc4)C(=O)[C@H]3C1)[C@@H](C(C)C)N(S(=O)(=O)c1ccc(C)cc1)[C@H]2c1ccccc1,-,-,57.6,-,-
CC(C)[C@H](NC(=O)c1ccco1)C(=O)N1CCC[C@H]1C(=O)NCc1ccccc1,-,-,.,.,.
